In ChEMBL document CHEMBL4680104, “Structure-Based Optimization of Small-Molecule Inhibitors for the β-Catenin/B-Cell Lymphoma 9 Protein-Protein Interaction” (J Med Chem, 2018):

Columns and labels:
[1] = target: T1, beta-catenin-B-cell lymphoma 9 protein complex (Homo sapiens, UniProt P35222); assay: Inhibition of protein interaction between beta-catenin (unknown origin)/BCL9 (unknown origin) by Alpha-screen competitive inhibition assay; type: protein-complex assay
T1 sequence (P35222 whole entry): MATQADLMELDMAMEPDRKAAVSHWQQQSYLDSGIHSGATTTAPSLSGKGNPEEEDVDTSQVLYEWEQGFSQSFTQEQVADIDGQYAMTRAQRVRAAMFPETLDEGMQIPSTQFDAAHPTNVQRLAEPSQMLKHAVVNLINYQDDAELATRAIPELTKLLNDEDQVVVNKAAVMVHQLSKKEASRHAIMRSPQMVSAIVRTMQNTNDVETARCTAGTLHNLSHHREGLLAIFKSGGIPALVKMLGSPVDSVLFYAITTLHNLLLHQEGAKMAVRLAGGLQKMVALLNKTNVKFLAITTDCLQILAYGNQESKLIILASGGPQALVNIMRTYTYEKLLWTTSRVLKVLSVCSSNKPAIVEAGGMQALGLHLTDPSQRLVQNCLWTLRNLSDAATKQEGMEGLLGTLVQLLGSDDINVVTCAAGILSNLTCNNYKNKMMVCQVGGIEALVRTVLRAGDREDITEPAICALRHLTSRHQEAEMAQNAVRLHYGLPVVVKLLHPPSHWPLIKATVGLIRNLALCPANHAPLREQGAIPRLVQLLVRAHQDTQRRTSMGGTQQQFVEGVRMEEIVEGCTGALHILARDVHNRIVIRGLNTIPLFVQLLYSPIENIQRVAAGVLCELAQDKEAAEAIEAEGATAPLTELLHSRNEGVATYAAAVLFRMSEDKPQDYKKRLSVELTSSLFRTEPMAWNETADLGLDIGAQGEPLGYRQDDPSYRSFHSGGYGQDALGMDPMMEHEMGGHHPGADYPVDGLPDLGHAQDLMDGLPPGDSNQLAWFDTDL
T1 sequence (O00512 whole entry): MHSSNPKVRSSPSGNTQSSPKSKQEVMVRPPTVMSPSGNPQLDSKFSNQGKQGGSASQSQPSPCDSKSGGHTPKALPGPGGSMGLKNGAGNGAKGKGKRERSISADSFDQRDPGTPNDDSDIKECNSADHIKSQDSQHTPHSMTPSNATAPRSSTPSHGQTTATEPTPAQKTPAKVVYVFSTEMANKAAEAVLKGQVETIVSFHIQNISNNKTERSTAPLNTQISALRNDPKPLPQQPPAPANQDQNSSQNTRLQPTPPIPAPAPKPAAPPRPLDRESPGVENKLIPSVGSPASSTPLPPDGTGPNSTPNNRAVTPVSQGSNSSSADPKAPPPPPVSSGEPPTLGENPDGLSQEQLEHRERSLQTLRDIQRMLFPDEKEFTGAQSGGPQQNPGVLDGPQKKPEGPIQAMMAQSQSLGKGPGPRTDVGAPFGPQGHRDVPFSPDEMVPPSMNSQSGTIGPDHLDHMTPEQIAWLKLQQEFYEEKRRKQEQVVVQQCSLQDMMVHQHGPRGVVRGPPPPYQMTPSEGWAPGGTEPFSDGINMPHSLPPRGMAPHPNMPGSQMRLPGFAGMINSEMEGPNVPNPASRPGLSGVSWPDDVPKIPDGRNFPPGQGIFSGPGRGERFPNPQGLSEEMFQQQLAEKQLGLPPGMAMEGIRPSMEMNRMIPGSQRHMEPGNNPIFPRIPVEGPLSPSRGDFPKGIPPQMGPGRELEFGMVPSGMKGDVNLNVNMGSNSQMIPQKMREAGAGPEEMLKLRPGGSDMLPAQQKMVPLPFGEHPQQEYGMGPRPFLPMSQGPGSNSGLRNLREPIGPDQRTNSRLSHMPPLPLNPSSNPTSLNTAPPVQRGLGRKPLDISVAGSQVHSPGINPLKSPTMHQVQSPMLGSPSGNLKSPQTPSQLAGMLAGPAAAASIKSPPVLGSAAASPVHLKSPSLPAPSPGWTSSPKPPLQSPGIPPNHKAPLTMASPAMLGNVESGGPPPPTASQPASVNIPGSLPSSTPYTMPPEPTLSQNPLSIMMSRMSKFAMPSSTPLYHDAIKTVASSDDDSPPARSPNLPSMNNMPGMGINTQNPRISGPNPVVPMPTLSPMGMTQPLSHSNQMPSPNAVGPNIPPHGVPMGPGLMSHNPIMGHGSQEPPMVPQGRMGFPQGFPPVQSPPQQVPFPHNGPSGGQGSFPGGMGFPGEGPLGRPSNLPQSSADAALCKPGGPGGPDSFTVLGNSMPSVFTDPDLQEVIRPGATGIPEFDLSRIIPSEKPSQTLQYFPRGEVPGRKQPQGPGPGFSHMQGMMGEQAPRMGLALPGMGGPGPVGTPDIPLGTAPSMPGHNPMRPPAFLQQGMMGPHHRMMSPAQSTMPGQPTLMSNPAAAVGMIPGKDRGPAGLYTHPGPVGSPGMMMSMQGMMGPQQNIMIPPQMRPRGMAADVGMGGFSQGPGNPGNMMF
Procedure, shortened: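 Purified His6-tagged full-length β-catenin (40 nM) preincubated with biotinylated BCL9 (5 nM) for 30 min at 4 °C. Inhibitor dilutions then added, 1 h at 4 °C, followed by donor and acceptor beads (10 μg/mL final) for 1 h at 4 °C. IC50 obtained by nonlinear least-squares fit and converted to Ki by the Nikolovska-Coleska method. Triplicate, mean ± SD.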

[2] = target: beta-catenin-B-cell lymphoma 9 protein complex (Homo sapiens) (UniProt P35222+O00512); assay: Inhibition of protein interaction between full-length beta-catenin (unknown origin) / full-length BCL9 (unknown origin) in human HCT-116 cells incubated for 24 hrs by co-immunoprecipitation assay; type: cell-based
Procedure, shortened: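 Intact HCT116 cells at 1 × 10^6/mL were treated with a range of inhibitor concentrations for 24 h. They were then lysed in Tris pH 7.4/NaCl/NP-40/EDTA buffer with protease inhibitors and precleared on A/G agarose. Anti-β-catenin immunoprecipitation ran overnight at 4 °C, with A/G capture for 3 h and five washes. Samples were run on 8% SDS-PAGE and immunoblotted for BCL9 and E-cadherin.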

[3] = Effect on HPRT mRNA expression in human SW480 cells at 50 uM incubated for 24 hrs by qPCR analysis relative to control; type: ADME, cell-based; settings: read-out: FC
Procedure, shortened: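 SW480 cells at 1 × 10^6/mL were treated with inhibitor for 24 h. Total RNA was extracted with TRIzol and cDNA made by first-strand synthesis. SYBR green qPCR used human HPRT primers, with CT values normalised to GAPDH as internal reference. Performed in triplicate.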

Structure (SMILES)	Ki [1]	inhibition [2]	fold induction at 50 µM [3]
Cl.Cl.O=C(Nc1ccc(O[C@H]2CCNC2)c(-c2ccc(F)cc2)c1)c1ccc(O[C@H]2CCNC2)c(-c2ccc(F)c(F)c2)c1	2100 nM		
Cl.Cl.O=C(Nc1ccc(O[C@@H]2CCNC2)c(-c2cccc(-c3nn[nH]n3)c2)c1)c1ccc(O[C@H]2CCNC2)c(-c2ccc(F)c(F)c2)c1		Dose-dependent effect	0.979
